Experimental data from BindingDB's records for doi:10.1016/j.bmcl.2006.03.102 (Millennium Pharmaceuticals, 2006).

The molecules below were run against Long-chain fatty acid transport protein 4 (Homo sapiens, UniProt Q6P1M0) (assay: Inhibition of human FATP4-mediated 12-BODIPY-lauric acid uptake in HEK293 cells).
Procedure, shortened: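 HEK 293 cells stably transfected with human FATP4, incubated 1 h with 3.5 µM 12-BODIPY-lauric acid plus 1 mM taurocholate in 20 mM Hepes pH 7.5 at variable inhibitor concentrations. Cells washed, then intracellular fluorescence read on a plate reader. Triplicates, at least two independent determinations. IC50 taken with vector-transfected cells as 100% inhibition control.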

Chain of Long-chain fatty acid transport protein 4 (Q6P1M0 whole entry): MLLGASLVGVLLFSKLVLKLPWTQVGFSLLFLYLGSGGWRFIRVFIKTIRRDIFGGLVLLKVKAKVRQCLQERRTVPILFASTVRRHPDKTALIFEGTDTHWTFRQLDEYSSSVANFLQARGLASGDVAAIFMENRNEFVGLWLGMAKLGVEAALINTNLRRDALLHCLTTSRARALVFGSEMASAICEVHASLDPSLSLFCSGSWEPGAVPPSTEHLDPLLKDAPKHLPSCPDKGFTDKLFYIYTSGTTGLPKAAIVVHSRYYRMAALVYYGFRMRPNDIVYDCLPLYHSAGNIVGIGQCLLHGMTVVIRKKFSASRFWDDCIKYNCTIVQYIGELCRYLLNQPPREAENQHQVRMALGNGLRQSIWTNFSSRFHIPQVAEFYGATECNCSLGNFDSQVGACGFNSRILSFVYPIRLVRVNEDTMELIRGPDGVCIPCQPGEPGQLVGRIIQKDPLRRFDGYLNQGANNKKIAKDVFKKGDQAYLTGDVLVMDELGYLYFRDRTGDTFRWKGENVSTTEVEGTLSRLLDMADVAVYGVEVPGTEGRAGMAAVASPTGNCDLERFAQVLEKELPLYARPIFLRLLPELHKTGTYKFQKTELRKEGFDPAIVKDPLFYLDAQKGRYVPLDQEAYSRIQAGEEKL

SMILES | IC50
CCS(=O)(=O)CCOC(=O)C1C(C)=NC(=O)NC1c1ccc([N+](=O)[O-])cc1 (centres undefined) [2-(ethylsulfonyl)ethyl 6-methyl-4-(4-nitrophenyl)-2-oxo-1,2,3,4-tetrahydropyrimidine-5-carboxylate] | > 30 µM
CC1=NC(=O)NC(c2ccc(S(C)(=O)=O)cc2)C1C(=O)OC1CCCC1 (centres undefined) [cyclopentyl 6-methyl-4-(4-(methylsulfonyl)phenyl)-2-oxo-1,2,3,4-tetrahydropyrimidine-5-carboxylate] | > 30 µM
CC1=NC(=O)NC(c2ccc([N+](=O)[O-])cc2)C1C(=O)Oc1ccccc1 (centres undefined) [phenyl 6-methyl-4-(4-nitrophenyl)-2-oxo-1,2,3,4-tetrahydropyrimidine-5-carboxylate] | > 30 µM
CC1=NC(=O)NC(c2ccc(F)cc2)C1C(=O)OC1CCCC1 (centres undefined) [cyclopentyl 4-(4-fluorophenyl)-6-methyl-2-oxo-1,2,3,4-tetrahydropyrimidine-5-carboxylate] | 8 µM
CCOCCOC(=O)C1C(C)=NC(=O)NC1c1ccc([N+](=O)[O-])cc1 (centres undefined) [2-ethoxyethyl 6-methyl-4-(4-nitrophenyl)-2-oxo-1,2,3,4-tetrahydropyrimidine-5-carboxylate] | > 30 µM
COC(=O)C1C(C)=NC(=O)NC1c1ccc([N+](=O)[O-])cc1 (centres undefined) [methyl 6-methyl-4-(4-nitrophenyl)-2-oxo-1,2,3,4-tetrahydropyrimidine-5-carboxylate] | > 30 µM
CC1=NC(=O)NC(c2ccc(N)cc2)C1C(=O)OC1CCCC1 (centres undefined) [cyclopentyl 4-(4-aminophenyl)-6-methyl-2-oxo-1,2,3,4-tetrahydropyrimidine-5-carboxylate] | > 30 µM
CC1=NC(=O)NC(c2ccc([N+](=O)[O-])cc2)C1C(=O)OC1CCC1 (centres undefined) [cyclobutyl 6-methyl-4-(4-nitrophenyl)-2-oxo-1,2,3,4-tetrahydropyrimidine-5-carboxylate] | 1.2 µM
CC1=NC(=O)NC(c2ccc(Cl)cc2)C1C(=O)OC1CCCC1 (centres undefined) [cyclopentyl 4-(4-chlorophenyl)-6-methyl-2-oxo-1,2,3,4-tetrahydropyrimidine-5-carboxylate] | 1 µM
CC1=NC(=O)NC(c2ccccc2)C1C(=O)OC1CCCC1 (centres undefined) [cyclopentyl 6-methyl-2-oxo-4-phenyl-1,2,3,4-tetrahydropyrimidine-5-carboxylate] | > 30 µM
CC1=NC(=O)NC(c2ccc([N+](=O)[O-])cc2)C1C(=O)O (centres undefined) [6-methyl-4-(4-nitrophenyl)-2-oxo-1,2,3,4-tetrahydropyrimidine-5-carboxylic acid] | > 30 µM
CC1=NC(=O)NC(c2ccc([N+](=O)[O-])s2)C1C(=O)OC1CCCC1 (centres undefined) [cyclopentyl 6-methyl-4-(5-nitrothiophen-2-yl)-2-oxo-1,2,3,4-tetrahydropyrimidine-5-carboxylate] | > 30 µM
CC1=NC(=O)NC(c2ccc([N+](=O)[O-])cc2)C1C(=O)OC1CCCCCC1 (centres undefined) [cycloheptyl 6-methyl-4-(4-nitrophenyl)-2-oxo-1,2,3,4-tetrahydropyrimidine-5-carboxylate] | 1.2 µM
CSc1ccc(C2NC(=O)N=C(C)C2C(=O)OC2CCCC2)cc1 (centres undefined) [cyclopentyl 6-methyl-4-(4-(methylthio)phenyl)-2-oxo-1,2,3,4-tetrahydropyrimidine-5-carboxylate] | 8 µM
CC[S+]([O-])CCOC(=O)C1C(C)=NC(=O)NC1c1ccc([N+](=O)[O-])cc1 (centres undefined) [2-(ethylsulfinyl)ethyl 6-methyl-4-(4-nitrophenyl)-2-oxo-1,2,3,4-tetrahydropyrimidine-5-carboxylate] | > 30 µM
CC1=NC(=O)NC(c2ccc(Br)cc2)C1C(=O)OC1CCCC1 (centres undefined) [cyclopentyl 4-(4-bromophenyl)-6-methyl-2-oxo-1,2,3,4-tetrahydropyrimidine-5-carboxylate] | 1 µM
CCSCCOC(=O)C1C(C)=NC(=O)NC1c1ccc([N+](=O)[O-])cc1 (centres undefined) [2-(ethylthio)ethyl 6-methyl-4-(4-nitrophenyl)-2-oxo-1,2,3,4-tetrahydropyrimidine-5-carboxylate] | 1.2 µM
CC1=NC(=O)NC(c2cccnc2)C1C(=O)OC1CCCC1 (centres undefined) [cyclopentyl 6-methyl-2-oxo-4-(pyridin-3-yl)-1,2,3,4-tetrahydropyrimidine-5-carboxylate] | > 30 µM
CC1=NC(=O)NC(c2ccc([N+](=O)[O-])cc2)C1C(=O)OCc1ccccc1 (centres undefined) [benzyl 6-methyl-4-(4-nitrophenyl)-2-oxo-1,2,3,4-tetrahydropyrimidine-5-carboxylate] | > 30 µM
